Assay results from ChEMBL document CHEMBL1269007, “Synthesis and biological evaluation of Apogossypolone derivatives as pan-active inhibitors of antiapoptotic B-cell lymphoma/leukemia-2 (Bcl-2) family proteins” (J Med Chem, 2010).
Calls of active or inactive are those of the source. The rule behind the calls is not given here.

Key:
[1] = Metabolic stability of the compound in rat plasma after 40 mins; format: ADME, cell-free; details: read-out: Stability
[2] = target: T1, Bcl-2-like protein 1 (Homo sapiens, UniProt Q07817); experiment: Displacement of F-BakBH3 from Bcl-xL after 30 mins by fluorescence polarization assay
T1 sequence (Q07817 whole entry): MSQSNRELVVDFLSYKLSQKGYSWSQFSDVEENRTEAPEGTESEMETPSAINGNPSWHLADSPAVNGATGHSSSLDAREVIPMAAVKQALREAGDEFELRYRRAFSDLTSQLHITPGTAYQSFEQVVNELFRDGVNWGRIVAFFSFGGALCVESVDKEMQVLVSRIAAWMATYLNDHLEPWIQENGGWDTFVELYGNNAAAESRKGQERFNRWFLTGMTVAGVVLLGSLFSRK
Summary of the method: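 GST-Bcl-XL ΔTM (100 nM) preincubated with varying compound concentrations in PBS pH 7.4 for 10 min at room temperature. FITC-labelled Bak BH3 peptide (2.5 μL of 100 nM stock) then added. Polarization read at 480/535 nm after 30 min at room temperature. Wild-type and mutant Bak BH3 peptides served as plate controls. IC50 from sigmoidal dose-response fit; mean of three independent experiments ± SE.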

[3] = test system: Mus musculus; experiment: Toxicity in human Bcl2 expressing B6 transgenic BALB/c mouse up to 120 umol/kg, ip administered as single dose after 24 hrs; format: organism-based; details: in vivo
Summary of the method: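 B6 Bcl-2 transgenic Balb/c mice, age- and sex-matched, given one intraperitoneal dose (60 or 120 μmol/kg, also 30 μmol/kg) in ethanol:Cremophor EL:saline 10:10:80, 500 μL; survival and signs of toxicity observed over 24 h before sacrifice.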

[4] = test system: Mus musculus; experiment: Reduction of spleen weight in ip dosed human Bcl2 expressing B6 transgenic BALB/c mouse administered as single dose after 24 hrs; format: functional, organism-based
[5] = test system: NCI-H460; experiment: Cytotoxicity against human H460 cells expressing high level of Bcl-2 after 72 hrs by ATP-LITE assay; format: functional, cell-based; details: NCI-H460, 72 h
Summary of the method: (§1)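 Cells seeded in […] or RPMI1640 with 5 mM L-glutamine, 5% FBS, penicillin/streptomycin; H460 and H1299 at 2000, PC3 at 3000 cells/well. Compounds in 0.1% DMSO final added 24 h after seeding into fresh 5% serum medium; viability by ATP-LITE luminescence after 72 h, normalised to DMSO-treated cells.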

[6] = target: T1, Bcl-2-like protein 1; experiment: Binding affinity Bcl-xL at 200 uM by one-dimensional 1H nuclear magnetic resonance spectroscopy
[7] = Cytotoxicity against human H1299 cells expressing high level of Mcl-1 after 72 hrs by ATP-LITE assay; format: functional, cell-based; details: NCI-H1299, 72 h; summary of the method: as §1
[8] = target: Induced myeloid leukemia cell differentiation protein Mcl-1 (Homo sapiens, UniProt Q07820); experiment: Displacement of FITC-Bim BH3 peptide from Mcl-1 after 10 mins by fluorescence polarization assay
Chain of Induced myeloid leukemia cell differentiation protein Mcl-1 (Q07820 whole entry): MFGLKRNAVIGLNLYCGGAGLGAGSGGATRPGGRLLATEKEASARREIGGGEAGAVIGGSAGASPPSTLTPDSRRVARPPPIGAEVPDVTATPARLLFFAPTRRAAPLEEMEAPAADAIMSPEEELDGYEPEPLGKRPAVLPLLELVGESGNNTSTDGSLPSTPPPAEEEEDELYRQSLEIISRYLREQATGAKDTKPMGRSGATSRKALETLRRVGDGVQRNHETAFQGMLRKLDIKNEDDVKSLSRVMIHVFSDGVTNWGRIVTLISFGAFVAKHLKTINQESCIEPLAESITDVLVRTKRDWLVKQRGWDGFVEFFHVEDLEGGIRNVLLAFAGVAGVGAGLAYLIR

[9] = Metabolic stability of the compound in rat microsomes after 40 mins; format: ADME, Microsome; details: read-out: Stability
[10] = Cytotoxicity against human BP3 cells expressing high level of Bfl-1 and Mcl-1 after 24 hrs by annexin V-FITC and propidium iodide staining; details: BP3, 24 h
[11] = target: Apoptosis regulator Bcl-2 (Homo sapiens, UniProt P10415); experiment: Displacement of FITC-Bim BH3 peptide from Bcl-2 after 10 mins by fluorescence polarization assay
Chain of Apoptosis regulator Bcl-2 (P10415 whole entry): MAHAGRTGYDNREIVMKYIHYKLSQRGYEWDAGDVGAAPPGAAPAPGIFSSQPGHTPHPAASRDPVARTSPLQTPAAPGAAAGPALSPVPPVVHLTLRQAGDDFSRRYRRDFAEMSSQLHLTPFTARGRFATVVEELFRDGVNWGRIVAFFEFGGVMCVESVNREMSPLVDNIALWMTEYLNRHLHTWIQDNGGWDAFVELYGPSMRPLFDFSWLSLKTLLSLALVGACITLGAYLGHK

[12] = test system: PC-3; experiment: Cytotoxicity against human PC3 cells expressing high level of Bcl-xL after 72 hrs by ATP-LITE assay; format: functional, cell-based; details: PC-3, 72 h; summary of the method: as §1
[13] = Cytotoxicity against human RS4:11 cells expressing high level of Bcl-2 and Bcl-xL after 24 hrs by annexin V-FITC and propidium iodide staining; details: RS4-11, 24 h
[14] = target: T2, Bcl-2-related protein A1 (Homo sapiens, UniProt Q16548); experiment: Displacement of F-BakBH3 from Bfl-1 after 30 mins by fluorescence polarization assay
T2 sequence (Q16548 whole entry): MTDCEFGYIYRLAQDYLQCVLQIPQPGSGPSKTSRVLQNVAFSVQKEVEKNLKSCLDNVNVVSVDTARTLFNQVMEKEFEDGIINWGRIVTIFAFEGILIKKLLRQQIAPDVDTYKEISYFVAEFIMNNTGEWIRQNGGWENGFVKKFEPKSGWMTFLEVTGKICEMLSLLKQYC

[15] = Cytotoxicity against human RS4:11 cells expressing high level of Bcl-2 and Bcl-xL after 72 hrs by annexin V-FITC and propidium iodide staining; format: functional, cell-based; details: RS4-11, 72 h
[16] = test system: Mus musculus; experiment: Toxicity in human Bcl2 expressing B6 transgenic BALB/c mouse assessed as mortality at 30 umol/kg, ip administered as single dose after 24 hrs; format: organism-based; details: in vivo
Summary of the method: (§2)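 Age- and sex-matched B6 Bcl2 transgenic mice (human BCL-2/IgH minigene on Balb/c background, no aggressive lymphoma yet) given a single i.p. injection of compound in 500 μL ethanol:Cremophor EL:saline 10:10:80. Controls received vehicle. Animals sacrificed at 24 h with Avertin; spleen removed and weighed.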

[17] = test system: Mus musculus; experiment: Toxicity in human Bcl2 expressing B6 transgenic BALB/c mouse assessed as mortality at 60 umol/kg, ip administered as single dose after 24 hrs; format: organism-based; details: in vivo; summary of the method: as §2
[18] = test system: Mus musculus; experiment: Reduction of spleen weight in human Bcl2 expressing B6 transgenic BALB/c mouse at 30 umol/kg, ip administered as single dose after 24 hrs; format: functional; design: scale not given: the % may be the effect or the level left
[19] = test system: Mus musculus; experiment: Reduction of spleen weight in human Bcl2 expressing B6 transgenic BALB/c mouse at 60 umol/kg, ip administered as single dose after 24 hrs; format: functional; design: scale not given: the % may be the effect or the level left
[20] = test system: Mus musculus; experiment: Toxicity in human PPC1 cells xenografted nude mouse assessed as mortality at 25 mg/kg, ip administered weekly 3 times; format: organism-based, PPC-1; design: dose 25 mg/kg, route intraperitoneal; details: in vivo
Summary of the method: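 PPC-1 flank xenografts (5×10^6 cells s.c.) in female 6-week-old nude mice, size-matched at 200 mm³, 6 per group. Compound given i.p. three times in the first week in ethanol:Cremophor EL:saline 10:10:80 (500 μL); controls got saline. Survival and body weight monitored during week 1.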

| SMILES | remaining at 40 min [1] [%] | IC50 [2] [nM] | Ki [2] [nM] | Activity [4] | EC50 [5] [nM] | Activity [6] | EC50 [7] [nM] | IC50 [8] [nM] | Ki [8] [nM] | remaining at 40 min [9] [%] | EC50 [10] [nM] | IC50 [11] [nM] | Ki [11] [nM] | EC50 [12] [nM] | EC50 [13] [nM] | IC50 [14] [nM] | Ki [14] [nM] | further results |
| --- | --- | --- | --- | --- | --- | --- | --- | --- | --- | --- | --- | --- | --- | --- | --- | --- | --- | --- |
| CC1=C(C2=C(C)C(=O)c3c(cc(O)c(O)c3CCC3CCCCC3)C2=O)C(=O)c2cc(O)c(O)c(CCC3CCCCC3)c2C1=O | 74 | 12700 | 8400 | Dose-dependent effect | 2200 | Active | 1320 | 5900 | 3930 | 98 | 15600 | 6730 | 4470 | 2400 | 15700 | – | – | Activity [3]: Non-toxic |
| CC1=C(C2=C(C)C(=O)c3c(cc(O)c(O)c3CC3CCCC3)C2=O)C(=O)c2cc(O)c(O)c(CC3CCCC3)c2C1=O | – | 2990 | 2000 | Dose-dependent effect | 700 | Active | 2320 | 3080 | 2070 | – | 12800 | 2270 | 1530 | 5500 | 9830 | – | – | – |
| CC1=C(C2=C(C)C(=O)c3c(cc(O)c(O)c3CCC(C)(C)c3ccccc3)C2=O)C(=O)c2cc(O)c(O)c(CCC(C)(C)c3ccccc3)c2C1=O | – | – | – | Dose-dependent effect | 1620 | Active | 2160 | – | – | – | 30000 | – | – | 2000 | 15000 | – | – | – |
| CC1=C(C2=C(C)C(=O)c3c(cc(O)c(O)c3CCCc3ccccc3)C2=O)C(=O)c2cc(O)c(O)c(CCCc3ccccc3)c2C1=O | 87 | 1440 | 960 | Dose-dependent effect | 920 | Active | 1530 | 670 | 450 | 88 | – | 2170 | 1450 | 1300 | – | 5270 | 3530 | EC50 [15]: 3830 nM |
| CC1=C(C2=C(C)C(=O)c3c(cc(O)c(O)c3CCCc3ccc(F)cc3)C2=O)C(=O)c2cc(O)c(O)c(CCCc3ccc(F)cc3)c2C1=O | – | – | – | Dose-dependent effect | 1480 | Active | 1910 | – | – | – | 14600 | – | – | 2620 | 11200 | – | – | – |
| CC1=C(C2=C(C)C(=O)c3c(cc(O)c(O)c3Cc3ccc(-c4ccccc4)cc3)C2=O)C(=O)c2cc(O)c(O)c(Cc3ccc(-c4ccccc4)cc3)c2C1=O | – | – | – | Dose-dependent effect | 980 | Active | 10300 | – | – | – | 810 | – | – | 2970 | 1740 | – | – | – |
| CC1=C(C2=C(C)C(=O)c3c(cc(O)c(O)c3Cc3ccc(Cl)cc3)C2=O)C(=O)c2cc(O)c(O)c(Cc3ccc(Cl)cc3)c2C1=O | – | 150 | 110 | Dose-dependent effect | – | Active | – | 400 | 270 | – | – | 340 | 230 | – | – | 700 | 470 | Activity [16]: Non-toxic; Activity [17]: Toxic; Activity [18]: 76% |
| CC1=C(C2=C(C)C(=O)c3c(cc(O)c(O)c3C(=O)Cc3ccccc3)C2=O)C(=O)c2cc(O)c(O)c(C(=O)Cc3ccccc3)c2C1=O | – | 340 | 240 | Dose-dependent effect | 7380 | Active | > 30000 | 350 | 230 | – | 9580 | 220 | 150 | 5440 | – | 690 | 460 | EC50 [15]: > 30000 nM |
| CC1=C(C2=C(C)C(=O)c3c(cc(O)c(O)c3CC(C)C)C2=O)C(=O)c2cc(O)c(O)c(CC(C)C)c2C1=O | 98 | – | 370 | Dose-dependent effect | – | Active | – | – | 310 | 69 | – | – | 170 | – | – | – | 930 | Activity [3]: Non-toxic; Activity [19]: >30% |
| CC1=C(C2=C(C)C(=O)c3c(cc(O)c(O)c3CCc3ccc(OC(F)(F)F)cc3)C2=O)C(=O)c2cc(O)c(O)c(CCc3ccc(OC(F)(F)F)cc3)c2C1=O | – | – | – | Dose-dependent effect | 1440 | Active | 2380 | – | – | – | 16100 | – | – | 8990 | 7320 | – | – | – |
| Cc1cc2c(C(C)C)c(O)c(O)c(C=O)c2c(O)c1-c1c(C)cc2c(C(C)C)c(O)c(O)c(C=O)c2c1O [GOSSYPOL] | – | – | – | – | – | – | – | – | – | – | – | – | – | – | – | – | – | Activity [20]: Toxic |
| CC1=C(C2=C(C)C(=O)c3c(cc(O)c(O)c3C(=O)NCc3cccc(C)c3)C2=O)C(=O)c2cc(O)c(O)c(C(=O)NCc3cccc(C)c3)c2C1=O | – | – | – | Dose-dependent effect | 6160 | Active | > 30000 | – | – | – | 21600 | – | – | 5440 | > 30000 | – | – | – |
| CCc1ccc(CCNC(=O)c2c(O)c(O)cc3c2C(=O)C(C)=C(C2=C(C)C(=O)c4c(cc(O)c(O)c4C(=O)NCCc4ccc(CC)cc4)C2=O)C3=O)cc1 | – | 240 | 160 | Dose-dependent effect | – | Active | – | 320 | 210 | – | – | 210 | 140 | – | > 30000 | 1250 | 870 | – |
| CC1=C(C2=C(C)C(=O)c3c(cc(O)c(O)c3C(=O)NCC(C)c3ccccc3)C2=O)C(=O)c2cc(O)c(O)c(C(=O)NCC(C)c3ccccc3)c2C1=O (stereo not drawn) | 91 | 320 | 210 | Dose-dependent effect | – | Active | > 30000 | 470 | 310 | 71 | – | 230 | 150 | – | > 30000 | 710 | 470 | Activity [16]: Non-toxic; Activity [17]: Toxic |
| CC1=C(C2=C(C)C(=O)c3c(cc(O)c(O)c3CCc3ccccc3)C2=O)C(=O)c2cc(O)c(O)c(CCc3ccccc3)c2C1=O | 81 | 1790 | 1200 | Dose-dependent effect | 1040 | Active | 850 | 1290 | 870 | 89 | 8720 | 2570 | 1730 | 1400 | – | 9720 | 6470 | EC50 [15]: 4750 nM |
